pIC50: −log10 of the molar value. Calls of active or inactive are those of the source. No cut-off for these calls is given here.
Key:
Type in all cases: functional, cell-based
[1] = tested on: MDA-MB-231; assay: Cytotoxicity against human MDA-MB-231 cells after 72 hrs by MTT assay; details: for pIC50: MDA-MB-231, 72 h
Procedure, shortened: (§1)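 Hep G2 and MDA-MB-231 plated at 1 × 10^4 cells per well in triplicate with various compound concentrations. At 72 h medium removed, MTT (0.5 mg/mL) added for 1 h at 37 °C, crystals solubilized in DMSO, absorbance at 550 nm. Doxorubicin control; IC50 as mean of triplicates.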

[2] = tested on: A549; assay: Cytotoxicity against human A549 cells after 72 hrs by MTT assay; details: for pIC50: A549, 72 h
Procedure, shortened: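 A549 seeded at 5 × 10^3 cells per well in triplicate, exposed to various compound concentrations. After 72 h medium replaced by MTT (0.5 mg/mL), 1 h at 37 °C; formazan dissolved in DMSO, absorbance read at 550 nm. Doxorubicin control; IC50 as mean of triplicates.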

[3] = tested on: HepG2; assay: Cytotoxicity against human HepG2 cells after 72 hrs by MTT assay; details: for pIC50: HepG2, 72 h; procedure, shortened: as §1
[4] = (§2) Antiinflammatory activity in human neutrophils assessed as inhibition of fMLP/CB-induced superoxide anion generation after 5 mins by spectrophotometry; details: Neutrophil
Procedure, shortened: (§3)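 Cells with 0.5 mg/mL ferricytochrome c and 1 mM Ca2+ equilibrated 37 °C for 2 min, compound added 5 min, then cytochalasin B (1 μg/mL) 3 min before FMLP (100 nM) activation for 10 min. SOD-inhibitable ferricytochrome c reduction monitored continuously at 550 nm under stirring; IC50 from 50% inhibition; n = 3.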

[5] = (§4) Antiinflammatory activity in human neutrophils assessed as inhibition of fMLP/CB-induced elastase release after 5 mins by spectrophotometry; details: Neutrophil
Procedure, shortened: (§5)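 Neutrophils equilibrated with MeOSuc-Ala-Ala-Pro-Val-p-nitroanilide (100 μM) at 37 °C for 2 min, then exposed to compound 5 min. Activated with CB (0.5 μg/mL) plus FMLP (100 nM). Elastase release (azurophilic degranulation) followed as absorbance change at 405 nm; IC50 = concentration giving 50% inhibition; n = 3.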

[6] = tested on: Neutrophil; assay: as §2; procedure, shortened: as §3
[7] = tested on: Neutrophil; assay: as §4; procedure, shortened: as §5

Row | SMILES | pIC50 [4] | pIC50 [5] | pIC50 [1] | pIC50 [2] | pIC50 [3] | inhibition [6] | inhibition [7] | Activity [3] | Activity [1] | Activity [2]
1 | COc1cccc2c1C(=O)c1c(O)c3c(c(O)c1C2=O)C[C@@](O)(C(=O)CO)C[C@@H]3O[C@H]1C[C@H](N)[C@H](O)[C@H](C)O1 [DOXORUBICIN] |  |  | 6.06 | 6.06 |  |  |  |  |  | 
2 | CO[C@@H](c1ccccc1)[C@H](O)[C@@H]1CC=CC(=O)O1 |  |  | < 5.00 | < 5.00 | < 5.00 | inactive | inactive |  |  | 
3 | O=C1C[C@H]2C[C@H](O1)[C@H](O)[C@@H](c1ccccc1)O2 |  |  |  |  |  | inactive | inactive | inactive | inactive | inactive
4 | O=C1C=CC[C@@H]([C@@H](O)[C@@H](O)c2ccccc2)O1 |  |  | < 5.00 | < 5.00 | < 5.00 | inactive | inactive |  |  | 
5 | O=C1C=CC[C@@H]([C@H](O)[C@@H](O)c2ccccc2)O1 |  |  |  |  | < 5.00 | inactive | inactive |  |  | 
6 | CO[C@H](c1ccccc1)[C@@H](O)[C@@H]1CC=CC(=O)O1 |  |  | < 5.00 | < 5.00 | < 5.00 | inactive | inactive |  |  | 

Second part, led by results:

Row | pIC50 [4] | pIC50 [5] | SMILES | pIC50 [1] | pIC50 [2] | pIC50 [3] | inhibition [6] | inhibition [7] | Activity [3] | Activity [1] | Activity [2]
7 | 5.09 | 4.84 | O=C1C=CC(O)[C@H](/C=C/c2ccccc2)O1 (stereo partly specified) | < 5.00 | 5.10 | < 5.00 |  |  |  |  | 
8 | 5.08 | 4.81 | O=C1C=CC[C@@H](/C=C/c2ccccc2)O1 | < 5.00 | < 5.00 | < 5.00 |  |  |  |  | 
9 | 4.52 |  | O=C1C=CC[C@@H]([C@H](O)[C@H](Cl)c2ccccc2)O1 | < 5.00 | < 5.00 | < 5.00 |  |  |  |  | 
10 | 4.94 | 5.17 | O=c1cccc(/C=C/c2ccccc2)o1 | < 5.00 | < 5.00 | < 5.00 |  |  |  |  | 
11 | 5.20 | 5.72 | CNC(=O)c1cc(Oc2ccc(NC(=O)Nc3ccc(Cl)c(C(F)(F)F)c3)cc2)ccn1 [SORAFENIB] |  |  |  |  |  |  |  | 
12 | 4.67 | 4.70 | O=C1C=CC[C@@H]([C@@H]2O[C@H]2c2ccccc2)O1 | < 5.00 | < 5.00 | < 5.00 |  |  |  |  | 

From ChEMBL document CHEMBL3352645, “Bioactive 6S-styryllactone constituents of Polyalthia parviflora” (J Nat Prod, 2014)
